Measurements as given in ChEMBL document CHEMBL4811241, “Revisiting Pyrazolo[3,4-d]pyrimidine Nucleosides as Anti-Trypanosoma cruzi and Antileishmanial Agents” (J Med Chem, 2021).

Experiments:
Trypanosoma cruzi = experiment: Antitrypanosomal activity against nifurtimox-sensitive Trypanosoma cruzi Tulahuen CL2 infected in human MRC-5 SV2 cells assessed as inhibition of parasite growth measured after 7 days by spectrophotometric analysis; format: functional, organism-based; settings: Tulahuen CL2, MRC-5 SV2, 168 h
[1] = Cytotoxicity against human MRC-5 SV2 cells assessed as reduction in cell growth measured after 3 days by resazurin dye based fluorometric analysis; settings: time 3 day
[2] = Selectivity index, ratio of CC50 for human MRC-5 SV2 cells to IC50 for antitrypanosomal activity against nifurtimox-sensitive Trypanosoma cruzi Tulahuen CL2 infected in human MRC-5 SV2 cells; format: toxicity, cell-based; settings: read-out: Ratio CC50/IC50
Summary of the method: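 Ratio of MRC-5SV2 CC50 (3-day resazurin assay) to IC50 against T. cruzi amastigotes in MRC-5SV2 cells (7-day CPRG assay).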

Leishmania infantum = experiment: Antileishmanial activity against amastigote form of Leishmania infantum MHOM/MA(BE)/67 infected in Swiss mouse peritoneal macrophages assessed as reduction in parasite growth treated at 2 hrs post-infection and measured after 5 days by Giemsa staining based microscopic analysis; format: functional, organism-based; settings: MHOM/MA(BE)/67, Peritoneal macrophage
Summary of the method: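 Swiss mouse peritoneal macrophages, harvested after 2-day potato-starch stimulation, infected 48 h after plating; compounds added 2 h post-infection.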

[3] = Cytotoxicity against Swiss mouse peritoneal macrophages assessed as cell detachment, lysis and granulation measured after 5 days by microscopic analysis; format: cell-based, Peritoneal macrophage; settings: time 5 day
Summary of the method: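 Scored within the Leishmania macrophage assay over 5 days: detachment, lysis and granulation judged semi-quantitatively by microscopy across at least 500 cells. CC50 derived from % reduction in normal cells versus untreated wells.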

SMILES | IC50 (Trypanosoma cruzi) [µM] | CC50 at 72 h [1] [µM] | selectivity ratio [2] | IC50 (Leishmania infantum) [µM] | CC50 at 120 h [3] [µM]
Nc1ncnc2c1c(-c1ccc(F)c(F)c1)nn2[C@@H]1O[C@H](CO)[C@@H](O)[C@H]1O | 4.24 | > 64 | > 15 | > 64 | > 64
Oc1ncnc2[nH]nc(Br)c12 | > 64 | > 64 |  | > 64 | > 64
Cc1cc(-c2nn([C@@H]3O[C@H](CO)[C@@H](O)[C@H]3O)c3ncnc(N)c23)ccc1Cl | 0.81 | > 64 | > 79 | > 64 | > 64
N#Cc1cc(-c2nn([C@@H]3O[C@H](CO)[C@@H](O)[C@H]3O)c3ncnc(N)c23)ccc1Cl | > 64 | > 64 |  | > 64 | > 64
O=c1[nH]cnc2c1c(Br)nn2[C@@H]1O[C@H](CO)[C@@H](O)[C@H]1O | > 64 | > 64 |  | > 64 | > 64
COc1cc(-c2nn([C@@H]3O[C@H](CO)[C@@H](O)[C@H]3O)c3ncnc(N)c23)ccc1Cl | 1.14 | > 64 | > 56 | > 64 | > 64
Cn1cc(-c2nn([C@@H]3O[C@H](CO)[C@@H](O)[C@H]3O)c3ncnc(N)c23)cn1 | 45.3 | > 64 | > 1 | > 64 | > 64
Nc1ncnc2c1cnn2[C@H]1C[C@H](O)[C@@H](CO)O1 | > 64 | > 64 |  | > 64 | > 64
Cc1ccc(-c2nn([C@@H]3O[C@H](CO)[C@@H](O)[C@H]3O)c3ncnc(N)c23)cc1 | 1.77 | > 64 | > 36 | > 64 | > 64
Nc1ncnc2c1cnn2[C@@H]1O[C@H](CO)[C@@H](F)[C@H]1O | > 64 | > 64 |  | > 64 | > 64
CCOc1cc(-c2nn([C@@H]3O[C@H](CO)[C@@H](O)[C@H]3O)c3ncnc(N)c23)ccc1Cl | 45.3 | > 64 | > 1 | > 64 | > 64
N#Cc1ccc(-c2nn([C@@H]3O[C@H](CO)[C@@H](O)[C@H]3O)c3ncnc(N)c23)cc1 | 32 | > 64 | > 2 | > 64 | > 64
Nc1ncnc2c1c(C(=O)NCc1ccccc1)nn2[C@@H]1O[C@H](CO)[C@@H](O)[C@H]1O | > 64 | > 64 |  | > 64 | > 64
Nc1ncnc2c1c(-c1ccc([N+](=O)[O-])cc1)nn2[C@@H]1O[C@H](CO)[C@@H](O)[C@H]1O | 10.3 | > 64 | > 6 | > 64 | > 64
Nc1ncnc2c1c(-c1ccc(F)cc1)nn2[C@@H]1O[C@H](CO)[C@@H](O)[C@H]1O | 3.36 | > 64 | > 19 | > 64 | > 64
Nc1ncnc2c1c(-c1ccc(Cl)c(F)c1)nn2[C@@H]1O[C@H](CO)[C@@H](O)[C@H]1O | 1.19 | > 64 | > 54 | > 64 | > 64
O=c1[nH]cnc2c1cnn2[C@@H]1O[C@H](CO)C[C@H]1O | > 64 | > 64 |  | > 64 | > 64
Nc1ncnc2c1c(-c1ccc(OC(F)(F)F)cc1)nn2[C@@H]1O[C@H](CO)[C@@H](O)[C@H]1O | 15.6 | > 64 | > 4 | > 64 | > 64
Nc1ncnc2c1c(-c1ccc(F)c(Cl)c1)nn2[C@@H]1O[C@H](CO)[C@@H](O)[C@H]1O | 4.66 | > 64 | > 14 | > 64 | > 64
Nc1ncnc2c1c(-c1nnn[nH]1)nn2[C@@H]1O[C@H](CO)[C@@H](O)[C@H]1O | > 64 | > 64 |  | > 64 | > 64
Nc1ncnc2c1c(C(F)(F)F)nn2[C@@H]1O[C@H](CO)[C@@H](O)[C@H]1O | 27 | 13.3 | < 1 | > 64 | > 64
Nc1ncnc2c1c(-c1cc(F)c(Cl)c(F)c1)nn2[C@@H]1O[C@H](CO)[C@@H](O)[C@H]1O | 1.33 | > 64 | > 17 | > 64 | > 64
Nc1ncnc2c1cnn2[C@@H]1O[C@H](CO)C[C@H]1O | > 64 | > 64 |  | > 64 | > 64

SMILES | IC50 (Trypanosoma cruzi) [µM] | CC50 at 72 h [1] [µM] | selectivity ratio [2] | IC50 (Leishmania infantum) [µM] | CC50 at 120 h [3] [µM]
COc1ccc(-c2nn([C@@H]3O[C@H](CO)[C@@H](O)[C@H]3O)c3ncnc(N)c23)cc1 | 18.2 | > 64 | > 4 | > 64 | > 64
Nc1ncnc2c1c(C1CC1)nn2[C@@H]1O[C@H](CO)[C@@H](O)[C@H]1O | > 64 | > 64 |  | > 64 | > 64
Nc1ncnc2c1c(-c1cccs1)nn2[C@@H]1O[C@H](CO)[C@@H](O)[C@H]1O | 10.4 | 32 | 3 | > 64 | > 64
Nc1ncnc2c1c(N1CCCC1)nn2[C@@H]1O[C@H](CO)[C@@H](O)[C@H]1O | > 64 | > 64 |  | > 64 | > 64
Cc1cc(Cl)ccc1-c1nn([C@@H]2O[C@H](CO)[C@@H](O)[C@H]2O)c2ncnc(N)c12 | 3.76 | > 64 | > 17 | > 64 | > 64
O=c1[nH]cnc2c1cnn2[C@@H]1O[C@H](CO)[C@@H](F)[C@H]1O | > 64 | > 64 |  | > 64 | > 64
N#Cc1cc(-c2ccc(-c3nn([C@@H]4O[C@H](CO)[C@@H](O)[C@H]4O)c4ncnc(N)c34)cc2C#N)ccc1Cl | > 64 | > 64 |  | > 64 | > 64
Cc1csc(-c2nn([C@@H]3O[C@H](CO)[C@@H](O)[C@H]3O)c3ncnc(N)c23)c1 | 32 | > 64 | > 2 | > 64 | > 64
Nc1ncnc2c1c(-c1ccc(Cl)c(C(F)(F)F)c1)nn2[C@@H]1O[C@H](CO)[C@@H](O)[C@H]1O | 43.8 | > 64 | > 1 | > 64 | > 64
Nc1ncnc2c1c(C(=O)N1CCCC1)nn2[C@@H]1O[C@H](CO)[C@@H](O)[C@H]1O | > 64 | > 64 |  | > 64 | > 64
Nc1ncnc2c1c(CN1CCOCC1)nn2[C@@H]1O[C@H](CO)[C@@H](O)[C@H]1O | > 64 | > 64 |  | > 64 | > 64
O=c1[nH]cnc2c1c(Br)nn2[C@@H]1O[C@H](CO)[C@@H](F)[C@H]1O | > 64 | > 64 |  | > 64 | > 64
CCc1nn([C@@H]2O[C@H](CO)[C@@H](O)[C@H]2O)c2ncnc(N)c12 | > 64 | > 64 |  | > 64 | > 64
Nc1ncnc2c1c(-c1ccc(Cl)c(Cl)c1)nn2[C@@H]1O[C@H](CO)[C@@H](O)[C@H]1O | 2.82 | > 64 | > 23 | > 64 | > 64
Nc1ncnc2c1c(Oc1ccc(Cl)cc1)nn2[C@@H]1O[C@H](CO)[C@@H](O)[C@H]1O | > 64 | > 64 |  | > 64 | > 64
CC(C)(C)c1ccc(-c2nn([C@@H]3O[C@H](CO)[C@@H](O)[C@H]3O)c3ncnc(N)c23)cc1 | > 64 | > 64 |  | > 64 | > 64
CNC(=O)c1nn([C@@H]2O[C@H](CO)[C@@H](O)[C@H]2O)c2ncnc(N)c12 | 4 | > 64 | 16 | > 64 | > 64
CCCCCCCCCCCCCCCCOP(=O)([O-])OCC[N+](C)(C)C [MILTEFOSINE] |  |  |  | 7.47 | 
Nc1ncnc2c1c(Br)nn2[C@H]1C[C@H](O)[C@@H](CO)O1 | 53.2 | 24.9 |  | > 64 | > 64
Nc1ncnc2c1c(-c1ccc(Cl)s1)nn2[C@@H]1O[C@H](CO)[C@@H](O)[C@H]1O | 2.56 | 47.3 | 14 | > 64 | > 64
O=c1[nH]cnc2c1c(Br)nn2[C@@H]1O[C@H](CO)C[C@H]1O | > 64 | > 64 |  | > 64 | > 64
Nc1ncnc2c1c(Br)nn2[C@@H]1O[C@H](CO)C[C@H]1O | 38.5 | 2.2 |  | > 64 | > 64
